Published values from different studies.
Each line is one published result; the experiments were not run side by side.
HTR6: 5-hydroxytryptamine receptor 6 (HTR6, Homo sapiens, UniProt P50406)
CDK2: Cyclin-dependent kinase 2 (CDK2, Homo sapiens, UniProt P24941)
HTR7: 5-hydroxytryptamine receptor 7 (HTR7, Homo sapiens, UniProt P34969)
OR5K1 A2T/T15M/Y193C: OR5K1 (Homo sapiens, UniProt Q8NHB7, A2T/T15M/Y193C)
STAT3: Signal transducer and activator of transcription 3 (STAT3, Homo sapiens, UniProt P40763)
SIRT6: NAD-dependent protein deacylase sirtuin-6 (SIRT6, Homo sapiens, UniProt Q8N6T7)
PKM: Pyruvate kinase PKM (PKM, Homo sapiens, UniProt P14618)

Compound | target | assay | setting | measurement | value
Cc1ccc2cccc(N3CCN(CCCCOc4ccc5sc(C(C)C)nc5c4)CC3)c2n1 | HTR6 | cell-free assay, radioligand |  | Ki | 2.2 µM
CC1=C(/C=C/C2=CCC[C@@]3(C)[C@H]2CC[C@@H]3[C@@](C)(O)CCCC(C)C)C[C@@H](O)CC1 | Oxysterols receptor LXR-beta (NR1H2, Homo sapiens, UniProt P55055) | coactivator recruitment, agonist, TR-FRET |  | EC50 | 0.01 to 0.1 µM
CC(=O)N=S(=O)(O)c1ccc(N/C=C2\C(=O)Nc3ccc4ncsc4c32)cc1 | CDK2 | binding, ITC |  | Kd | 0.194 µM
CN(C)CCSc1nc2ccccc2cc1-c1ccccc1 | HTR7 | ligand displacement, radioligand | cell membranes | Ki | 0.393 µM
CCc1nccnc1CC | OR5K1 A2T/T15M/Y193C | cAMP, agonist |  | EC50 | 499 µM
CN1C[C@H](CNC(=O)OCc2ccccc2)C[C@@H]2c3cccc4c3c(cn4C)C[C@H]21 | HTR7 | ligand displacement, radioligand | cell membranes | Ki | 0.016 µM
CN(CC(=O)N(Cc1cc(C(C)(C)C)cc(C(C)(C)C)c1)c1ccc(C(=O)O)c(O)c1)S(=O)(=O)c1c(F)c(F)c(F)c(F)c1F | STAT3 | ligand displacement, FP |  | Ki | 37.5 µM
Cc1ccccc1Sc1ccc(CONC(=O)c2ccc(C(N)=O)cc2)cc1C(F)(F)F | SIRT6 | enzyme activity, inhibitor, fluorescence |  | IC50 | 1.77 µM
Cc1ccc(NS(=O)(=O)c2cc3c(cc2Cl)CCC(=O)N3)cc1Cl | PKM | enzyme activity, activator |  | AC50 | 0.09 µM
CCCCN1CCC(COC(=O)c2ccc(N)c(OCF)c2)CC1 | HTR6 | cell-free assay, radioligand |  | Ki | > 10 µM
Cc1cc(C)c(S(=O)(=O)N(C)CC(=O)N(Cc2cc(C(C)(C)C)cc(C(C)(C)C)c2)c2ccc(C(=O)O)c(O)c2)c(C)c1 | STAT3 | ligand displacement, FP |  | Ki | 19.7 µM
CC(C)[C@@H](CC[C@@H](C)[C@H]1CC[C@H]2[C@@H]3[C@H](O)C[C@H]4C[C@@H](NCCCNCCCCNCCCN)CC[C@]4(C)[C@H]3CC[C@]12C)OS(=O)(=O)O | Receptor-type tyrosine-protein phosphatase R (PTPRR, Homo sapiens, UniProt Q15256) | enzyme activity, inhibitor |  | Ki | 25 µM
Cc1ccc(NS(=O)(=O)c2cc3c(cc2N2CCC(N(C)C)C2)NC(=O)CC3)cc1C (stereo not drawn) | PKM | enzyme activity, activator |  | AC50 | > 20 µM
Cc1cccc(CONC(=O)c2ccc(C(N)=O)cc2)c1 | SIRT6 | enzyme activity, inhibitor, fluorescence |  | IC50 | 3.94 µM
Cc1ccc(NS(=O)(=O)c2cc3c(cc2Cl)NC(=O)CO3)cc1C | PKM | enzyme activity, activator |  | AC50 | 0.26 µM
Cc1nc2n(c(=O)c1CCN1CCC(c3noc4cc(F)ccc34)CC1)CCCC2O (stereo not drawn) | HTR7 | ligand displacement, radioligand | cell membranes | Ki | 0.01 µM
CC(=O)Nc1ccc(C(=O)NOCc2ccccc2)cc1 | SIRT6 | enzyme activity, inhibitor, fluorescence |  | IC50 | 218 µM
Cc1cc(NS(=O)(=O)c2ccc3c(c2)CCC(=O)N3)ccc1Cl | PKM | enzyme activity, activator |  | AC50 | 0.56 µM
O=C(Nc1cc(C2CCCCC2)[nH]n1)c1ccc(Br)cc1 | CDK2 | binding |  | Kd | > 100 µM
Cc1ccc(NS(=O)(=O)c2cc3c(cc2/C=C/c2ccccc2)NC(=O)CO3)cc1C | PKM | enzyme activity, activator |  | AC50 | > 20 µM

Compound | target | assay | setting | measurement | value
CC(=O)N[C@H](C(=O)N[C@@H](CC(N)=O)C(=O)N[C@@H](CCCCN)C(=O)N[C@@H](C)C(=O)N[C@@H](CC(C)C)C(=O)N1CCC[C@H]1C(=O)N[C@@H](C)C(=O)N[C@@H](CC(C)C)C(=O)N1CCC[C@H]1C(=O)N[C@H](C(=O)N[C@@H](C)C(N)=O)C(C)C)C(C)C | Tyrosine-protein kinase Fyn, SH3 (FYN, Homo sapiens, UniProt P06241) | binding, ITC | pH 7 | Kd | 70 µM
CC[C@H](NC(=O)[C@H](CS(=O)(=O)CC1CC1)N[C@@H](c1ccc(F)cc1)C(F)(F)F)C(=O)C(=O)NC1CC1 | Cathepsin B (CTSB, Homo sapiens, UniProt P07858) | enzyme activity, inhibitor, fluorescence | with preincubation | Ki | 0.00033 µM
NC(=O)c1ccc(C(=O)NOCc2cccc(-c3ccccc3)c2)cc1 | SIRT6 | enzyme activity, inhibitor, fluorescence |  | IC50 | 3.34 µM
COc1cccc(OC)c1NS(=O)(=O)c1ccc(N/C=C2\C(=O)Nc3ccc4ncsc4c32)cc1 | CDK2 | binding |  | Kd | 0.179 µM
Cc1cc(NS(=O)(=O)c2cc3c(cc2F)NC(=O)CC3)ccc1Cl | PKM | enzyme activity, activator |  | AC50 | 0.6 µM
Cc1cnc(-c2ccc(-c3ccc(NC(=O)Nc4c(F)cc(F)cc4F)cc3F)c3c2C(=O)NC3)[nH]1 | Mitogen-activated protein kinase kinase kinase kinase 1 (MAP4K1, Homo sapiens, UniProt Q92918) | binding, competition with immobilised ligand |  | Kd | 0.0072 µM
Cc1cnc(C)c(C)n1 | OR5K1 (Homo sapiens, UniProt Q8NHB7, F62L) | cAMP, agonist |  | EC50 | 376 µM
c1cnc2cc3c(cc2n1)[C@@H]1CNC[C@H]3C1 | Neuronal acetylcholine receptor subunit alpha-4/beta-2 (Mus musculus, UniProt O70174+Q9ERK7) | ligand displacement, radioligand | cell membranes | Ki | 0.00299 µM
Cc1ccc(Sc2ccc(CONC(=O)c3ccc(C(N)=O)cc3)cc2C(F)(F)F)cc1 | SIRT6 | enzyme activity, inhibitor, fluorescence |  | IC50 | 1.5 µM
CN1CCN(C2=Nc3cscc3/C(=C/C#N)c3cscc32)CC1 | HTR7 | ligand displacement, radioligand | cell membranes | Ki | 0.153 µM
CNc1cc2c(cc1S(=O)(=O)Nc1ccc(C)c(C)c1)CCC(=O)N2 | PKM | enzyme activity, activator |  | AC50 | 0.44 µM
CC(N)c1ccc(C(=O)NOCc2ccc(C(F)(F)F)cc2)cc1 (stereo not drawn) | SIRT6 | enzyme activity, inhibitor, fluorescence |  | IC50 | 2.64 µM
C=Cc1cnccn1 | OR5K1 (Homo sapiens, UniProt Q8NHB7) | cAMP, agonist |  | EC50 | > 1500 µM
NC(=O)c1ccc(C(=O)NOCc2ccc(Sc3cccc(F)c3)c(C(F)(F)F)c2)cc1 | SIRT6 | enzyme activity, inhibitor, fluorescence |  | IC50 | 1.02 µM
Nc1nc2c(ncn2[C@@H]2O[C@H](COP(=O)(O)OP(=O)(O)O)[C@@H](OP(=O)(O)OP(=O)(O)O)[C@H]2O)c(=O)[nH]1 | Xanthine-guanine phosphoribosyltransferase (Escherichia coli, UniProt P0A9M5) | binding, ITC |  | Kd | 3.2 µM
Cc1ccc(NS(=O)(=O)c2cc3c(cc2N[C@H](C)CO)NC(=O)CC3)cc1C | PKM | enzyme activity, activator |  | AC50 | 0.88 µM
CC(C)c1nc2cc(OCCCCN3CCN(c4cccc5c4OCCO5)CC3)ccc2s1 | HTR6 | cell-free assay, radioligand |  | Ki | 2.3 µM
COc1ccc(Sc2ccc(CONC(=O)c3ccc(C(N)=O)cc3)cc2C(F)(F)F)cc1 | SIRT6 | enzyme activity, inhibitor, fluorescence |  | IC50 | 1.48 µM
CCc1ncc(C)nc1CC | OR5K1 A2T/T15M/Y193C | cAMP, agonist |  | EC50 | 102 µM
